Active and inactive are the calls of the source. The calls are words filed in the database; no cut-off is given here.
Assays:
Mus musculus [1] = species on record: Mus musculus; assay: (§1) Binding affinity to mouse anti-dsDNA monoclonal antibody R4A assessed as inhibition of RA4 binding to DWEYS peptide preincubated for 1 hr followed by DWEYS peptide addition measured after 1 hr by ELISA
Procedure, shortened: (§2)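 Competitive ELISA: plates coated with DWEYS peptide overnight at 37 °C uncovered, blocked 3% BSA/PBS 1 h 37 °C. Compounds at varying concentrations preincubated with R4A (20 µg/mL) 1 h 37 °C, then added to washed wells 1 h 37 °C. Detection with alkaline phosphatase anti-mouse IgG (1:1000, 1 h RT), pNPP substrate 30–60 min, absorbance 405 nm.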

Mus musculus [2] = species on record: Mus musculus; assay: Binding affinity to mouse anti-dsDNA monoclonal antibody R4A assessed as inhibition of RA4 binding to DWEYS peptide at 5 to 50 uM preincubated for 1 hr followed by DWEYS peptide addition measured after 1 hr by ELISA; procedure, shortened: as §2
Mus musculus [3] = assay: Toxicity in CD-1 mouse assessed as tissue abnormalities administered daily for 1 week; type: organism-based; settings: in vivo, 168 h
[4] = as §1; procedure, shortened: as §2
Mus musculus [5] = species on record: Mus musculus; assay: Binding affinity to mouse anti-dsDNA monoclonal antibody R4A assessed as inhibition of RA4 binding to mouse kidney glomeruli antigens by measuring suppression of antibody deposition in kidney glomeruli at 50 uM preincubated for 1 hr followed by glomeruli addition by fluorescence microscopic analysis
Procedure, shortened: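 Murine glomeruli isolated and adhered to glass slides. R4A (20 µg/mL) preincubated with compound (50 µM) 1 h at 37 °C, then applied to glomeruli 1 h at room temperature. Bound antibody detected with FITC-conjugated anti-mouse IgG, PBS washes, fluorescence imaging.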

Mus musculus [6] = assay: Toxicity in CD-1 mouse assessed as behavioral changes administered daily for 1 week; type: organism-based; settings: in vivo, 168 h
Mus musculus [7] = species on record: Mus musculus; assay: Neuroprotective activity in C57BL/6 mouse assessed as inhibition of R4A-induced hippocampal neuron apoptosis at 50 uM pretreated to mouse followed by R4A injection measured after 1 day by TUNEL assay; type: functional
Procedure, shortened: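 Male C57BL/6 mice (30–34 g) anesthetized with 2.5% avertin ip. R4A (20 µg/mL) preincubated with vehicle or compound (50 µM) and injected stereotaxically (2 µL) into dorsal hippocampus CA1.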

Mus musculus [8] = assay: Reduction in glomerular cellularity score in kidney of NZB/NZW F1 mouse systemic lupus erythematosus model at 5 mg/kg/day, ip bid administered on day 1 at 22 weeks of age measured daily during compound dosing at 60 weeks by conglomerate blinded analysis; type: functional, organism-based
Procedure, shortened: (§3)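 Female NZB/W F1 mice dosed ip twice daily (5 mg kg−1 day−1) from 22 weeks of age. Formalin-fixed, paraffin-embedded kidney sections stained with H&E and scored blind by one investigator, 0–3+ each for glomerular sclerosis, hypercellularity, crescents, interstitial nephritis and perivascular infiltrates. Combined scores assessed at 60 weeks.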

Mus musculus [9] = assay: Reduction in glomerular sclerosis score in kidney of NZB/NZW F1 mouse systemic lupus erythematosus model at 5 mg/kg/day, ip bid administered on day 1 at 22 weeks of age measured daily during compound dosing at 60 weeks by conglomerate blinded analysis; type: functional, organism-based; procedure, shortened: as §3
Mus musculus [10] = assay: Toxicity in NZB/W F1 mouse systemic lupus erythematosus model assessed as prostration at 5 mg/kg/day, ip bid administered on day 1 at 22 weeks of age measured daily during compound dosing up to 34 weeks of age; type: organism-based; settings: in vivo
Procedure, shortened: (§4)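 Female NZB/W F1 mice from 22 weeks of age, before severe proteinuria, grouped by matched mean proteinuria and body weight (n = 10/group). Vehicle or compound at 5 mg kg−1 day−1 given ip twice daily. Body weight weekly, proteinuria every 2 weeks. Removal on ≥20% weight loss, prostration, or ≥3+ proteinuria two consecutive weeks; study end at 46 weeks.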

Mus musculus [11] = assay: Inhibition of lymphocyte aggregation in kidney of NZB/NZW F1 mouse systemic lupus erythematosus model at 5 mg/kg/day, ip bid administered on day 1 at 22 weeks of age measured at 60 weeks by hematoxylin and eosin staining based assay; type: functional, organism-based; procedure, shortened: as §3
Mus musculus [12] = assay: Reduction in interstitial inflammation score in kidney of NZB/NZW F1 mouse systemic lupus erythematosus model at 5 mg/kg/day, ip bid administered on day 1 at 22 weeks of age measured daily during compound dosing at 60 weeks by conglomerate blinded analysis; type: functional, organism-based; procedure, shortened: as §3
Mus musculus [13] = assay: Induction of delayed onset of systemic lupus erythematosus disease in NZB/W F1 mouse model at 5 mg/kg/day, ip bid administered on day 1 at 22 weeks of age measured daily during compound dosing up to 34 weeks of age; type: functional; procedure, shortened: as §4
Mus musculus [14] = assay: Inhibition of tubule dilation and casts in kidney of NZB/NZW F1 mouse systemic lupus erythematosus model at 5 mg/kg/day, ip bid administered on day 1 at 22 weeks of age measured at 60 weeks by hematoxylin and eosin staining based assay; type: functional, organism-based; procedure, shortened: as §3
Mus musculus [15] = assay: Reduction in crescents score in kidney of NZB/NZW F1 mouse systemic lupus erythematosus model at 5 mg/kg/day, ip bid administered on day 1 at 22 weeks of age measured daily during compound dosing at 60 weeks by conglomerate blinded analysis; type: functional, organism-based; procedure, shortened: as §3
Mus musculus [16] = assay: Increase in disease free survival in NZB/W F1 mouse systemic lupus erythematosus model at 5 mg/kg/day, ip bid administered on day 1 at 22 weeks of age measured daily during compound dosing up to 34 weeks of age; type: functional, organism-based; procedure, shortened: as §4
Mus musculus [17] = assay: Inhibition of IgG level in glomeruli of NZB/NZW F1 mouse systemic lupus erythematosus model at 5 mg/kg/day, ip bid administered on day 1 at 22 weeks of age; type: functional, organism-based
Procedure, shortened: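 Female NZB/W F1 mice dosed ip twice daily (5 mg kg−1 day−1) from 22 weeks of age. Formalin-fixed, paraffin-embedded terminal kidney sections from three representative mice per group stained for mouse IgG in glomeruli.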

Mus musculus [18] = assay: anti-DWEYS peptide reactivity in serum of NZB/NZW F1 mouse systemic lupus erythematosus model at 5 mg/kg/day, ip bid administered on day 1 to 71
Mus musculus [19] = assay: Toxicity in NZB/W F1 mouse systemic lupus erythematosus model assessed as body weight loss at 5 mg/kg/day, ip bid administered on day 1 at 22 weeks of age measured daily during compound dosing up to 34 weeks of age; type: organism-based; settings: in vivo; procedure, shortened: as §4
Mus musculus [20] = assay: Toxicity in CD-1 mouse assessed as drug tolerance at 1 mg/kg, iv as infusion or 10 mg/kg via oral gavage measured up to 60 mins for iv dosing or up to 240 mins for oral gavage; type: organism-based; settings: in vivo
Mus musculus [21] = assay: Inhibition of glomerulonephropathy in kidney of NZB/NZW F1 mouse systemic lupus erythematosus model at 5 mg/kg/day, ip bid administered on day 1 at 22 weeks of age measured at 60 weeks by hematoxylin and eosin staining based assay; type: functional, organism-based; procedure, shortened: as §3

Structure (SMILES)	inhibition (Mus musculus [1])	inhibition (Mus musculus [2])	Activity (Mus musculus [3])	IC50 [4]	inhibition (Mus musculus [5])	Activity (Mus musculus [6])	also measured
Cc1cccc(C)c1OCC(=O)N[C@@H](Cc1ccccc1)[C@@H](O)C[C@H](Cc1ccccc1)NC(=O)[C@H](C(C)C)N1CCCNC1=O	Dose-dependent effect	Active	–	–	–	–	–
Cc1c(O)cccc1CN[C@@H](CSc1ccccc1)[C@H](O)CN1C[C@H]2CCCC[C@H]2C[C@H]1CNC(C)(C)C	Dose-dependent effect	–	Non-Toxic	7.27 µM	Active	Non-Toxic	inhibition (Mus musculus [7]): Active
Cc1c(O)cccc1C(=O)N[C@@H](CSc1ccccc1)[C@H](O)CN1C[C@H]2CCCC[C@H]2C[C@H]1C(=O)NC(C)(C)C	Dose-dependent effect	Active	–	–	Active	–	–
CC(C)(C)NC[C@@H]1CNCCN1C[C@@H](O)C[C@H](CN[C@H]1c2ccccc2C[C@H]1O)Cc1ccccc1	–	–	–	42.7 µM	–	–	–
CC(C)(C)NC[C@@H]1CC2CCCCC2CN1C[C@@H](O)[C@H](Cc1ccccc1)NC[C@H](CCN)NCC1Nc2ccccc2CC1O (stereo partly drawn)	Dose-dependent effect	–	Non-Toxic	4.5 µM	Active	Non-Toxic	Activity (Mus musculus [8]): Active; Activity (Mus musculus [9]): Active; Activity (Mus musculus [10]): Non-Toxic; inhibition (Mus musculus [11]): Active; Activity (Mus musculus [12]): Active; Time (Mus musculus [13]): 26 - 36 weeks; inhibition (Mus musculus [14]): Active; Activity (Mus musculus [15]): Active; Activity (Mus musculus [16]): Active; inhibition (Mus musculus [17]): Active; inhibition (Mus musculus [18]): Active; Activity (Mus musculus [19]): < 20%; inhibition (Mus musculus [7]): Active; Activity (Mus musculus [20]): Non-Toxic; inhibition (Mus musculus [21]): Active
CC(C)(C)NC(=O)[C@@H]1CN(Cc2cccnc2)CCN1C[C@@H](O)C[C@@H](Cc1ccccc1)C(=O)N[C@H]1c2ccccc2C[C@H]1O	–	Active	–	–	–	–	–
CNCCCN[C@H](CN[C@@H](Cc1ccccc1)C[C@H](O)[C@H](Cc1ccccc1)NCCOc1c(C)cccc1C)C(C)C	Dose-dependent effect	–	Non-Toxic	2.08 µM	Active	Non-Toxic	–

Source: ChEMBL document CHEMBL3861989, “Amending HIV Drugs: A Novel Small-Molecule Approach To Target Lupus Anti-DNA Antibodies” (J Med Chem, 2016)
